Compound activity (PubChem)
This is a sample that favours compounds with a hit; in the whole collection about 2.1% have one here.
LMPTP block: LMPTP phosphatase inhibitors, primary screen, biochemical, fluorescence intensity, uHTS | recombinant LMPTP-A, OMFP fluorogenic substrate | inhibition, % at 20 µM | 360,000 compounds, 0.22% hits | AID 651560, 2012;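 active = compounds that cut the enzyme signal by at least half of the control window in the single-dose screen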;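 also: plate controls were DMSO wells with enzyme plus substrate for no effect and substrate without enzyme for full effect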
Target sequence (P24666 whole entry, looked up): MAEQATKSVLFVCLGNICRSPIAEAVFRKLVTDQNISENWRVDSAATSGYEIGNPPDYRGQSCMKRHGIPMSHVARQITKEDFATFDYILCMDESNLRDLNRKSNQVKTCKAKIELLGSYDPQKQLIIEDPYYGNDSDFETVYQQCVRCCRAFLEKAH
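Test system – LMPTP-A enzyme · Amount – LMPTP-A at 0.625 nM final in the reaction · Buffer or medium – Bis-Tris pH 6.0, DTT, detergent · Reagent – OMFP 400 µM · Doses – single 20 µM dose · Schedule – reaction 50 min, room temperature, dark · Detection – fluorescence intensity of OMFP turnover product · Evaluation – percent inhibition versus substrate-only and uninhibited controls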
GRK2 inh: compounds blocking aptamer binding on GRK2 – biochemical, human GRK2, bead flow cytometry, HTS, primary screen | Beta-adrenergic receptor kinase 1 (Homo sapiens), P25098 | FAM-aptamer displacement from GRK2 | inhibition of aptamer binding, % at 10 µM | 330,000 compounds, 0.59% hits;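 active = inhibition of aptamer binding above 40%, roughly 3 SD of noise, on plates passing a quality check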;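 also: median bead fluorescence of bound FAM aptamer so fluorescent compounds give negative values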
SUMO1 PPI mod: modulators of SUMO1 protein-protein interactions, primary screen, biochemical, uHTS; AID 602429, 2012; Small ubiquitin-related modifier 1 (Homo sapiens), P63165; SUMO1 binding to a labelled peptide, TR-FRET, 1 h; 360,000 compounds, 0.33% hits; inhibition, % at 20 µM; in the data active = inhibition above about 37%
Target sequence (P63165 whole entry, looked up): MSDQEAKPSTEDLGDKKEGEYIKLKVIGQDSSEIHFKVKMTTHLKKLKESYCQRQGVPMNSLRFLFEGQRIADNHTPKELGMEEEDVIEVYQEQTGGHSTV
Scp1 inh: Scp-1 phosphatase inhibitors, primary screen, biochemical, colorimetric, uHTS; Recombinant Scp1, phosphopeptide, malachite green phosphate absorbance; 340,000 compounds, 0.88% hits; AID 493091, 2011; Carboxy-terminal domain RNA polymerase II polypeptide A small phosphatase 1 (Homo …; inhibition, % at 20 µM;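 active = inhibition above about 50% at 20 µM, limit read from the data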;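 also: plate controls were DMSO wells with enzyme for no effect and wells lacking enzyme for full effect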
Target sequence (Q9GZU7 76-261 limits assumed): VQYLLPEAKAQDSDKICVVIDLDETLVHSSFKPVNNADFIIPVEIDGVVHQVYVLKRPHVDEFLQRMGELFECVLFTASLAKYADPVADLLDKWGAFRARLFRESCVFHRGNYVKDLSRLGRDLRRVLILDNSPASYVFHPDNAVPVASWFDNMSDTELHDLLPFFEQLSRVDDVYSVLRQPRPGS
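Test system: SCP-1 phosphatase catalytic domain, residues 76-261 | Compound dosing: One concentration, 20 µM, with 1.0% DMSO | Schedule: 45 min room-temperature reaction, 5 min colour, 30 min stabiliser | Detection: Absorbance at 630 nm | Read-out basis: % inhibition of SCP-1 phosphate liberation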
STEP block: STEP phosphatase inhibitors, primary screen, biochemical, fluorescence intensity, uHTS | Tyrosine-protein phosphatase non-receptor type 5 (Homo sapiens), P54829 | recombinant STEP, OMFP fluorogenic substrate | inhibition, % at 20 µM | 360,000 compounds, 0.25% hits;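 active = inhibition at 20 µM, scaled per plate between control wells, above about 37%, limit read from the data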;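 also: 0% = DMSO with enzyme and substrate and 100% = substrate only without enzyme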
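Measure: Control-normalized % inhibition with plate pattern correction | Test system: STEP phosphatase, cell-free reaction | Medium: pH 6.0 Bis-Tris with DTT and Tween 20 | Technique: Fluorescence, 480/540 nm | Times: Reaction 20 min, ambient temperature | Doses: Single compound dose of 20 µM, 1% DMSO final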
DNMT1 block: human DNMT1 methyltransferase inhibitors, primary screen, biochemical, molecular beacon, fluorescence, HinP1I cleavage, uHTS; DNA (cytosine-5)-methyltransferase 1 (Homo sapiens), P26358; inhibition (reported as % activation of signal), % at 10 µM; 360,000 compounds, 0.83% hits; in the data active = inhibition above about 50%
Scp1 confirm: Scp-1 phosphatase inhibitors, retest, confirmation, biochemical, colorimetric, single concentration. shares compounds with Scp1 inh. recombinant SCP-1 catalytic domain, phosphate release, malachite green absorbance. inhibition, % at 20 µM. 2,500 compounds, 61% hits. AID 540281, 2011;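 also: plate controls were DMSO with enzyme for no effect and buffer wells lacking enzyme for full effect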
MG interference: colorimetric readout interference by compounds, confirmation, artefact control for Scp-1 inhibitor project, biochemical, single concentration; shares compounds with Scp1 inh; Colorimetric interference counterscreen, malachite green absorbance 630 nm; apparent inhibition (interference), % at 20 µM; 2,500 tested, under 10 active; AID 540313, 2011;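 also: compounds added after enzyme reaction finished so only phosphate colour detection is probed; plate controls were DMSO wells with completed Scp-1 reaction for no effect and substrate wells lacking enzyme for full effect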
Scp1 DSF: Scp-1 binding by thermal shift, confirmation, orthogonal assay for Scp-1 inhibitor project, biophysical, differential scanning fluorimetry; shares compounds with Scp1 inh; Recombinant SCP1, Sypro Orange thermal shift Tm; thermal shift relative to vanadate control, % at 40 µM; 1,500 compounds, 25% hits;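 active = substances whose mean melting-temperature shift, as a percentage of the reference inhibitor's shift, reaches about 5.3%, limit read from the data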;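 also: 0% = Tm of DMSO wells and 100% = Tm with sodium orthovanadate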
* hit, by the source's call; · = no result shown.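 The calls were made as follows, unless noted: active = inhibition of at least 30% at 20 µM; inactive = the rest.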

SMILES	LMPTP block	GRK2 inh	SUMO1 PPI mod	Scp1 inh	STEP block	DNMT1 block	Scp1 confirm	MG interference	Scp1 DSF
CCCCn1c(SCc2ccc(C(=O)OC)o2)nc2cc(S(N)(=O)=O)ccc21	-1	2	-4	1	1	1	·	·	·
CCCn1c(CN2CCN(C(=O)c3ccco3)CC2)nc2cc(S(=O)(=O)N(C)C)ccc21	0	·	-3	51*	1	-4	-8	-13	·
O=C(CCC(=O)N/N=C/c1ccco1)N/N=C/c1ccco1	1	0	-6	-13	8	21	·	·	·
O=C(COC(=O)c1cccnc1Cl)NCc1ccco1	-1	7	10	92*	0	1	70*	-10	-11
Cc1ccc(C(=O)NN2C(=O)CSC2=S)cc1	-1	0	4	-6	-2	7	·	·	·
COc1cccc(NC(=O)COc2ccc(S(=O)(=O)NC(C)C)cc2)c1	-2	0	4	-12	-8	-2	·	·	·
Cc1nn(CCc2nn[nH]n2)c2nc(-c3ccccc3)cc(C(F)(F)F)c12	0	2	4	64*	-3	2	71*	-4	-11
C[n+]1cccc(/C=N/NC(=O)CC23CC4CC(CC(C4)C2)C3)c1	-2	0	-12	83*	-5	4	-22	-21	·
CCOC(=O)C1=C(C)NC(=O)NC1c1ccc(OC(=O)c2ccco2)cc1 (stereo not given)	-1	2	-1	1	4	0	·	·	·
OC[C@@H]1CN(Cc2ccc3c(c2)OCO3)C[C@H](n2cnc3c(N4CCN(c5ccccc5)CC4)ncnc32)O1	3	·	-1	·	4	-10	·	·	·
CC(C)n1[nH]c2ccccc2c1=O	0	·	2	·	1	-1	·	·	·
COc1ccc(/C=C2/SC(=S)N(CCC(=O)O)C2=O)cc1	0	6	-12	1	5	1	·	·	·
COc1ccc(S(=O)(=O)NCCSC(C)(C)C)c(Cl)c1Cl	1	0	3	60*	-2	-24	34*	-16	-20
CSc1nnc(C)c(/C=C/Nc2ccc(F)cc2F)n1	0	0	-11	55*	2	-17	66*	-8	-19
CCCC[C@@H]1Cc2[nH][nH]c(=O)c2[C@H](c2ccc(C(C)C)cc2)O1	-1	·	6	·	·	·	·	·	·
COc1ccc2cc(C(=O)NCc3ccco3)c(=Nc3ccc(C(=O)O)cc3)oc2c1	0	0	-17	63*	5	1	34*	-20	-3
Oc1ccccc1C=Nc1cccc2ccccc12	-1	1	0	-9	-1	-8	·	·	·
C=C1c2cccc(OC)c2O[C@H](C(=O)OCC)[C@@H]1CC(CC)CCCC (stereo not given in full)	2	39	5	94*	0	5	34*	-23	-11
